Data as given in ChEMBL document CHEMBL4007413, “Replacing d-Glucosamine with Its l-Enantiomer in Glycosylated Antitumor Ether Lipids (GAELs) Retains Cytotoxic Effects against Epithelial Cancer Cells and Cancer Stem Cells” (J Med Chem, 2017).
Activity calls are given as the source filed them. The rule behind the calls is not given here.

How the values were obtained:
DU-145 [1] = test: Induction of membrane lysis in human DU145 cells at 0.01% after 10 mins by EthD-1 staining based fluorescence microscopic analysis
DU-145 [2] = test: Cytotoxicity against human DU145 cells assessed as decrease in cell viability after 48 hrs by MTS assay; type: functional; settings: for CC50: DU-145, 48 h
Procedure, shortened: (§1)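 Cells were seeded at equal numbers and, after 24 h, exposed to compounds (0–30 µM) for 48 h. MTS reagent (20% v/v) was then added for 1–4 h, and OD490 was read. Cell-free medium wells served as blanks. Media were DMEM/F12 + 10% FBS for BT-474; DMEM + 10% FBS for DU-145 and MDA-MB-231; and DMEM + 10% FBS + 2.5% horse serum for MiaPaCa-2. Values are mean ± SD, n=6.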

BT-474 [3] = test: Cytotoxicity against cancer stem cells derived from human BT474 cells assessed as cancer stem cell death at 20 uM after 3 days by MTS assay; type: functional
Procedure, shortened: (§2)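 CSCs were isolated from BT-474 using ALDH1 activity as the stemness marker. They were grown in ultra-low adhesion wells for 4 days to form spheroids. Spheroids were then exposed to compounds (0–20 µM) for 3 days. Viability was read by MTS assay and expressed as % of untreated control.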

MIA PaCa-2 = test: Cytotoxicity against human MIAPaCa2 cells assessed as decrease in cell viability after 48 hrs by MTS assay; type: functional; settings: for CC50: MIA PaCa-2, 48 h
Procedure, shortened: as §1

BT-474 [4] = test: Cytotoxicity against cancer stem cells derived from human BT474 cells assessed as cancer stem cell death at 7.5 uM after 3 days by MTS assay; type: functional
Procedure, shortened: as §2

MDA-MB-231 = test: Cytotoxicity against human MDA-MB-231 cells assessed as decrease in cell viability after 48 hrs by MTS assay; type: functional; settings: for CC50: MDA-MB-231, 48 h
Procedure, shortened: as §1

BT-474 [5] = test: Disruption of cancer stem cells spheroids derived from human BT474 cells at 7.5 uM after 3 days by microscopic analysis; type: functional, cell-based
Procedure, shortened: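 Equal numbers of ALDH1-selected BT-474 cancer stem cells were seeded in ultra-low adhesion wells and grown to form spheroids. Spheroids were incubated with or without compound for 3 days. Spheroid integrity was judged by microscopic imaging at ×10.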

BT-474 [6] = test: Cytotoxicity against human BT474 cells assessed as decrease in cell viability after 48 hrs by MTS assay; type: functional; settings: for CC50: BT-474, 48 h
Procedure, shortened: as §1

DU-145 [7] = test: Cytotoxicity against human DU145 cells assessed as decrease in cell viability up to 8 uM after 48 hrs in presence of pan-caspase inhibitor QVD-OPh by MTS assay; type: functional, cell-based
Procedure, shortened: (§3)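 DU-145 and JIMT-1 cells (DMEM + 10% FBS) were treated with compounds with or without the pan-caspase inhibitor QVD-OPh (40 µM). Viability was read by MTS: cells were seeded, treated 24 h later for 48 h, given MTS (20% v/v) for 1–4 h, and read at OD490 against cell-free blanks.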

DU-145 [8] = test: Cytotoxicity against human DU145 cells assessed as decrease in cell viability up to 8 uM after 48 hrs in absence of pan-caspase inhibitor QVD-OPh by MTS assay; type: functional, cell-based
Procedure, shortened: as §3

BT-474 [9] = test: Disruption of cancer stem cells spheroids derived from human BT474 cells at >=7.5 uM after 3 days by microscopic analysis; type: functional, cell-based
Procedure, shortened: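 Cancer stem cells were isolated from BT-474 by ALDH1 activity. Equal numbers were seeded in ultra-low-adhesion wells and grown to spheroids. Spheroids were then incubated with or without compounds for 3 days. Spheroid integrity was assessed by light microscopy (×10). Viability was measured in parallel by MTS.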

Erythrocyte = test: Induction of hemolysis in sheep erythrocytes at 30 uM after 30 mins by spectrophotometric analysis; type: functional, Ovis aries
JIMT-1 [10] = test: Cytotoxicity against human JIMT1 cells assessed as decrease in cell viability up to 8 uM after 48 hrs in absence of pan-caspase inhibitor QVD-OPh by MTS assay; type: functional, cell-based
Procedure, shortened: as §3

JIMT-1 [11] = test: Cytotoxicity against human JIMT1 cells assessed as decrease in cell viability up to 8 uM after 48 hrs in presence of pan-caspase inhibitor QVD-OPh by MTS assay; type: functional, cell-based
Procedure, shortened: as §3

With `CC(C)(C)CC(C)(C)c1ccc(OCCOCCOCCOCCOCCOCCOCCOCCOCCOCCO)cc1` the Activity (DU-145 [1]) was “Active”.
For `CC[C@@H](C(=O)[C@@H](C)[C@@H](O)[C@H](C)[C@@H]1O[C@@H]([C@@H](CC)C(=O)O)CC[C@@H]1C)[C@H]1O[C@]2(C=C[C@@H](O)[C@]3(CC[C@@](C)([C@H]4CC[C@](O)(CC)[C@H](C)O4)O3)O2)[C@H](C)C[C@@H]1C` [SALINOMYCIN], the Activity (DU-145 [2]) was “Active”, the Activity (BT-474 [3]) was 87% and the Activity (MIA PaCa-2) was “Active”. The Activity (BT-474 [4]) was 60%, the Activity (MDA-MB-231) was “Active” and the Activity (BT-474 [5]) was “inactive”. The Activity (BT-474 [6]) was “Active”.
With `CCCCCCCCCCCCCCCCOC[C@H](CO[C@@H]1O[C@@H](CN)[C@H](O)[C@@H](O)[C@@H]1N)OC` the CC50 (DU-145 [2]) was 4 to 11 µM, the Activity (DU-145 [7]) was “Active” and the Activity (DU-145 [8]) was “Active”. The Activity (BT-474 [9]) was “Active”, the Activity (Erythrocyte) was less than 5% and the Activity (JIMT-1 [10]) was “Active”. For the same compound, the Activity (JIMT-1 [11]) was “Active”, the CC50 (MIA PaCa-2) was 4 to 11 µM and the CC50 (MDA-MB-231) was 4 to 11 µM. It also gave a CC50 (BT-474 [6]) of 4 to 11 µM.
For `CCCCCCCCCCCCCCCCOC[C@H](CO[C@H]1O[C@H](CO)[C@@H](O)[C@H](O)[C@H]1N)OC`, the CC50 (DU-145 [2]) was 6 to 10.5 µM, the CC50 (MIA PaCa-2) was 6 to 10.5 µM and the CC50 (MDA-MB-231) was 6 to 10.5 µM. For the same compound, the CC50 (BT-474 [6]) was 6 to 10.5 µM.
